Test [1] relates to Protein cereblon/Epidermal growth factor receptor (Homo sapiens), P00533+Q96SW2 [UNDEFINED MUTATION]. The test is described as follows: Protac activity at CRBN/EGFR exon 19 deletion mutant in human PC9 cells assessed as induction of degradation of EGFR assessed as fold change in EGFR protein expression at 0.3 uM incubated for 24 hrs by Western blot analysis relative to control (reference value: 1). Particulars: PC-9. In kind it is cell-based. In a few lines:
(§1)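 Time course in PC9 cells at a fixed 0.3 μM. Cells harvested at the indicated time points and EGFR protein quantified by western blot relative to control.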
In general terms: A western blot detects proteins with antibodies after separation by electrophoresis.

Test [2] shares this test system. The test can be described thus: Protac activity at CRBN/EGFR exon 19 deletion mutant in human PC9 cells assessed as induction of degradation of EGFR by measuring fold change in EGFR protein expression at 1 uM incubated for 6 hrs by Western blot analysis relative to control (reference value: 1). In kind it is cell-based. The settings on record: PC-9. In a few lines: (§2)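 PC9 cells (EGFR Del19) exposed for 6 h to six concentrations from 0.1 μM to 10 μM. EGFR protein measured by western blot relative to untreated control. DC50 and Dmax derived from the concentration-response.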

Test [3] has the same test system. The test is described as follows: Protac activity at CRBN/EGFR exon 19 deletion mutant in human PC9 cells assessed as induction of degradation of EGFR assessed as fold change in EGFR protein expression at 0.3 uM incubated for 1 hr by Western blot analysis relative to control (reference value: 1). In kind it is cell-based. The settings on record: PC-9. A digest of the protocol:
as §1

In test [4] the test system is PC-9. The test can be described thus: Induction of apoptosis in human PC9 cells harboring EGFRDel19 mutant at 0.5 uM incubated for 24 hrs by confocal microscopy relative to control. The test is classed as functional. In a few lines: (§3)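 PC9 cells were exposed to 0.5 μM test agent for 24 h. Cell cycle distribution and apoptosis were then read on an ImageXpress Micro Confocal/Widefield high-content imaging system.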

The test system of test [5] is Protein cereblon/Epidermal growth factor receptor (Homo sapiens), P00533+Q96SW2 [UNDEFINED MUTATION]. The test is described as follows: Protac activity at CRBN/EGFR exon 19 deletion mutant in human PC9 cells assessed as induction of degradation of EGFR at 0.3 uM incubated for 6 hrs by Western blot analysis relative to control. The settings on record: PC-9. The test is classed as cell-based. In a few lines: as §1

Test [6] relates to NCI-H1975. The test is described as follows: Antiproliferative activity against human NCI-H1975 cells harboring EGFR L858R/T790M double mutant by MTT assay. The test is classed as functional, cell-based. A digest of the protocol: (§4)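 MTT proliferation read-out in human NSCLC lines: PC9 (EGFR Del19), HCC827 (EGFR Del E746-A750) and H1975 (EGFR L858R/T790M). IC50 values are in μM and reported as mean ± SD from n = 3.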
For orientation: Formazan colour is commonly taken as a measure of viable cells.

Test [7] has as its system Protein cereblon/Epidermal growth factor receptor (Homo sapiens), P00533+Q96SW2 [UNDEFINED MUTATION]. The test is described as follows: Protac activity at CRBN/EGFR exon 19 deletion mutant in human PC9 cells assessed as induction of degradation of EGFR by measuring fold change in EGFR protein expression at 0.3 uM incubated for 6 hrs by Western blot analysis relative to control (reference value: 1). The test is classed as cell-based. Particulars: PC-9. In a few lines:
as §2

Test [8] relates to PC-9. The test is described as follows: Induction of cell cycle arrest in human PC9 cells harboring EGFRDel19 mutant assessed as accumulation in G0/G1 phase at 0.5 uM incubated for 24 hrs by confocal microscopy. The test is classed as functional, cell-based. In a few lines: as §3
Test [9] concerns Protein cereblon/Epidermal growth factor receptor (Homo sapiens), P00533+Q96SW2 [UNDEFINED MUTATION]. The test can be described thus: (§5) Protac activity at CRBN/EGFR exon 19 deletion mutant in human PC9 cells assessed as induction of degradation of EGFR incubated for 6 hrs by Western blot analysis. In kind it is cell-based. The settings on record: PC-9. A digest of the protocol: as §2

In test [10] the target is Protein cereblon/Epidermal growth factor receptor (Homo sapiens, UniProt P00533+Q96SW2). The description is as §5. In kind it is cell-based. The settings on record: pc-9. In a few lines: as §2
The test system of test [11] is Protein cereblon/Epidermal growth factor receptor (Homo sapiens), P00533+Q96SW2 [UNDEFINED MUTATION]. The test is described as follows: Protac activity at CRBN/EGFR exon 19 deletion mutant in human PC9 cells assessed as induction of degradation of EGFR assessed as fold change in EGFR protein expression at 0.3 uM incubated for 12 hrs by Western blot analysis relative to control (reference value: 1). The test is classed as cell-based. Particulars: PC-9. A digest of the protocol:
as §1

Test [12] has the same test system. The test can be described thus: Protac activity at CRBN/EGFR exon 19 deletion mutant in human PC9 cells assessed as induction of degradation of EGFR assessed as fold change in EGFR protein expression at 0.3 uM incubated for 48 hrs by Western blot analysis relative to control (reference value: 1). Particulars: PC-9. The test is classed as cell-based. In a few lines: as §1

Test [13] has as its system HCC827. The test can be described thus: Antiproliferative activity against human HCC827 cells harboring EGFRDel19 mutant by MTT assay. In kind it is functional, cell-based. A digest of the protocol: as §4
Test [14] has as its system Protein cereblon/Epidermal growth factor receptor (Homo sapiens), P00533+Q96SW2 [UNDEFINED MUTATION]. The test is described as follows: Protac activity at CRBN/EGFR exon 19 deletion mutant in human PC9 cells assessed as induction of degradation of EGFR at 0.3 uM pretreated with proteasome inhibitor, MG-132 for 2 hrs followed by incubation with compound for 6 hrs by Western blot analysis. The test is classed as cell-based. Particulars: PC-9. In a few lines:
(§6)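 PC9 cells pretreated for 2 h with proteasome inhibitor MG-132 (10 μM) or lenalidomide (10 μM), then given 0.3 μM PROTAC for 6 h. EGFR levels read by western blot.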

The test system is the same in test [15]. The test can be described thus: Protac activity at CRBN/EGFR exon 19 deletion mutant in human PC9 cells assessed as induction of degradation of EGFR by measuring fold change in EGFR protein expression at 3 uM incubated for 6 hrs by Western blot analysis relative to control (reference value: 1). The test is classed as cell-based. The settings on record: PC-9. In a few lines:
as §2

The test system of test [16] is PC-9. The test can be described thus: Antiproliferative activity against human PC9 cells harboring EGFRDel19 mutant by MTT assay. In kind it is functional, cell-based. A digest of the protocol:
as §4

Test [17] relates to Protein cereblon/Epidermal growth factor receptor (Homo sapiens), P00533+Q96SW2 [UNDEFINED MUTATION]. The test is described as follows: Protac activity at CRBN/EGFR exon 19 deletion mutant in human PC9 cells assessed as induction of degradation of EGFR at 0.3 uM incubated for 24 hrs by DAPI-staining based immunofluorescence microscopy. The settings on record: PC-9. The test is classed as cell-based.

For test [18], the system named is Protein cereblon/Epidermal growth factor receptor (Homo sapiens), P00533+Q96SW2 [L858R,T790M]. The test can be described thus: Protac activity at CRBN/EGFR L858R/T790M mutant in human H1975 cells assessed as induction of degradation of EGFR at 10 uM incubated for 24 hrs by Western blot analysis. The test is classed as cell-based. A digest of the protocol: (§7)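 PC9 (EGFR Del19) and H1975 (EGFR L858R/T790M) cells exposed to 10 μM compound for 24 h. Cell lysates analysed for EGFR protein by western blot.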

Test [19] relates to Protein cereblon/Epidermal growth factor receptor (Homo sapiens), P00533+Q96SW2 [UNDEFINED MUTATION]. The test is described as follows: Protac activity at CRBN/EGFR exon 19 deletion mutant in human PC9 cells assessed as induction of degradation of EGFR by measuring fold change in EGFR protein expression at 0.1 uM incubated for 6 hrs by Western blot analysis relative to control (reference value: 1). The test is classed as cell-based. Particulars: PC-9. In a few lines: as §2

Test [20] has the same test system. The test is described as follows: Protac activity at CRBN/EGFR exon 19 deletion mutant in human PC9 cells assessed as induction of degradation of EGFR assessed as fold change in EGFR protein expression at 0.3 uM incubated for 3 hrs by Western blot analysis relative to control (reference value: 1). The test is classed as cell-based. Particulars: PC-9. A digest of the protocol:
as §1

The test system is the same in test [21]. The test can be described thus: Protac activity at CRBN/EGFR exon 19 deletion mutant in human PC9 cells assessed as induction of degradation of EGFR at 0.3 uM pretreated with proteasome inhibitor, lenalidomide for 2 hrs followed by incubation with compound for 6 hrs by Western blot analysis. The settings on record: PC-9. The test is classed as cell-based. A digest of the protocol: as §6

The test system is the same in test [22]. The test can be described thus: Protac activity at CRBN/EGFR exon 19 deletion mutant in human PC9 cells assessed as increase in degradation of EGFR at 10 uM incubated for 24 hrs by Western blot analysis. The test is classed as cell-based. Particulars: PC-9. In a few lines:
as §7

The test system is the same in test [23]. The test is described as follows: Protac activity at CRBN/EGFR exon 19 deletion mutant in human PC9 cells assessed as induction of degradation of EGFR by measuring fold change in EGFR protein expression at 10 uM incubated for 6 hrs by Western blot analysis relative to control (reference value: 1). The test is classed as cell-based. Particulars: PC-9. A digest of the protocol: as §2

Activity calls are given as the source filed them. The calls are words filed in the database; no cut-off is given here.

A word on the IC50: it is the concentration at which inhibition is half-maximal. A higher IC50 goes with lower potency. As a reminder, the DC50 is the midpoint of the concentration-degradation curve.

As to `C=CC(=O)Nc1cc(Nc2nccc(-c3cn(C)c4ccccc34)n2)c(OC)cc1N(C)CCN(C)CCOCCOCCOCCOCC(=O)Nc1cccc2c1CN(C1CCC(=O)NC1=O)C2=O` (stereo not drawn), the fold change (FC) in test [1] is 0.52; in test [2], 0.82; in [3], 0.96; in test [7], 0.32 to 0.44; in test [11], 1.39; in test [12], 0.57. For the same molecule, the fold change (FC) was 0.49 in [15], 0.61 in test [19], 1.01 in test [20] and 0.39 in test [23]. In addition, the Activity in test [4] is 38.6%; in test [9], “Dose-dependent effect”. The Emax in [5] was 56 to 68%. The IC50 in [6] is 657 nM; in test [13], 1340 nM; in test [16], 413 nM. The outcome in [8], in test [17], in test [18] and in test [22] was Active. Also, in test [10], the DC50 was 161 nM. For the same molecule, the result in [14] and in [21] was inactive.

Regarding `C=CC(=O)Nc1cc(Nc2nccc(-c3cn(C)c4ccccc34)n2)c(OC)cc1N(C)CCN(C)CCOCCOCC(=O)Nc1cccc2c1CN(C1CCC(=O)NC1=O)C2=O` (stereo not drawn), the figures for the IC50 in test [6], in test [13] and in test [16] were 1390 nM, 1870 nM and 1420 nM, respectively. In addition, the outcome in [18] and in test [22] was Active.

On to `C=CC(=O)Nc1cc(Nc2nccc(-c3cn(C)c4ccccc34)n2)c(OC)cc1N(C)CCN(C)CCOCCOCCOCC(=O)Nc1cccc2c1CN(C1CCC(=O)NC1=O)C2=O` (stereo not drawn), for which the IC50 in test [6] was 1700 nM; in test [13], 1610 nM; in test [16], 1120 nM. The outcome in test [18] and in test [22] was Active.
